Reference: ChEMBL document CHEMBL1126061, “Cyclic RGD peptide analogues as antiplatelet antithrombotics” (J Med Chem, 1992)
*1 amine or outer side, *2 acyl side, *3 side chain or, on linkers, in order; H or OH if unused. Where a SMILES comes first, the peptide text is derived from it. Bridges are numbered along the chain shown (N, C = ends). [ ]: non-standard residue; d: D form. Cys(O)(CH2CO) = O=C([C@H](C[S+]([O-])CC(=O)[*:3])N[*:1])[*:2]; X1 = C[C@@H](O)[C@@H](C(=O)[*:2])N(c1cccc(CC[*:3])c1)[*:1]; X2 = C[C@H](O)[C@H](C(=O)[*:2])N(c1cccc(CC[*:3])c1)[*:1]

Each compound was assayed against Integrin alpha-IIb/beta-3 (Homo sapiens, UniProt P05106+P08514) (assay: The compound was tested for the inhibition of fibrinogen receptor).
Sequence of Integrin alpha-IIb/beta-3 (P05106 27-788 limits assumed): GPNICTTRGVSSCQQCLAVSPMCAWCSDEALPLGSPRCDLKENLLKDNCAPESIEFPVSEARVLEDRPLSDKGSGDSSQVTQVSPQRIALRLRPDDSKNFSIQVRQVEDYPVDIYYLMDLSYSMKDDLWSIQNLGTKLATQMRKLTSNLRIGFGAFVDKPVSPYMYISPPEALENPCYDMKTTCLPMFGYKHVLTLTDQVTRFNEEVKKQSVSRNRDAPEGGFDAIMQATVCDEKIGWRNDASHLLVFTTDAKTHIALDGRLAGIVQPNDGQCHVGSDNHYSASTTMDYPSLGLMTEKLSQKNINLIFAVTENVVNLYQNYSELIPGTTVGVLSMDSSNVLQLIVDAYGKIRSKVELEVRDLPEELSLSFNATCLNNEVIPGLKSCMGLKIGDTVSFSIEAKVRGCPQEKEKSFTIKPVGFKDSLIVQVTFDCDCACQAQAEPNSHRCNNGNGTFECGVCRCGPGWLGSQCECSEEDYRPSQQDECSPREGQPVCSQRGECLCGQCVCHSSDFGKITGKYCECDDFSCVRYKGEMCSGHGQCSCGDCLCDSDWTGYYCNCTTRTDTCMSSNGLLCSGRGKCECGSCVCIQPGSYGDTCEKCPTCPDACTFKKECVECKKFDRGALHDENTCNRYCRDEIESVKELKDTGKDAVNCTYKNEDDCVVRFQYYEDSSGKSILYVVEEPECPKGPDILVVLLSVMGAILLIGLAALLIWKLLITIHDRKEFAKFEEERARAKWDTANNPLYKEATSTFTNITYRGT
Sequence of Integrin alpha-IIb/beta-3 (P08514 32-887 limits assumed): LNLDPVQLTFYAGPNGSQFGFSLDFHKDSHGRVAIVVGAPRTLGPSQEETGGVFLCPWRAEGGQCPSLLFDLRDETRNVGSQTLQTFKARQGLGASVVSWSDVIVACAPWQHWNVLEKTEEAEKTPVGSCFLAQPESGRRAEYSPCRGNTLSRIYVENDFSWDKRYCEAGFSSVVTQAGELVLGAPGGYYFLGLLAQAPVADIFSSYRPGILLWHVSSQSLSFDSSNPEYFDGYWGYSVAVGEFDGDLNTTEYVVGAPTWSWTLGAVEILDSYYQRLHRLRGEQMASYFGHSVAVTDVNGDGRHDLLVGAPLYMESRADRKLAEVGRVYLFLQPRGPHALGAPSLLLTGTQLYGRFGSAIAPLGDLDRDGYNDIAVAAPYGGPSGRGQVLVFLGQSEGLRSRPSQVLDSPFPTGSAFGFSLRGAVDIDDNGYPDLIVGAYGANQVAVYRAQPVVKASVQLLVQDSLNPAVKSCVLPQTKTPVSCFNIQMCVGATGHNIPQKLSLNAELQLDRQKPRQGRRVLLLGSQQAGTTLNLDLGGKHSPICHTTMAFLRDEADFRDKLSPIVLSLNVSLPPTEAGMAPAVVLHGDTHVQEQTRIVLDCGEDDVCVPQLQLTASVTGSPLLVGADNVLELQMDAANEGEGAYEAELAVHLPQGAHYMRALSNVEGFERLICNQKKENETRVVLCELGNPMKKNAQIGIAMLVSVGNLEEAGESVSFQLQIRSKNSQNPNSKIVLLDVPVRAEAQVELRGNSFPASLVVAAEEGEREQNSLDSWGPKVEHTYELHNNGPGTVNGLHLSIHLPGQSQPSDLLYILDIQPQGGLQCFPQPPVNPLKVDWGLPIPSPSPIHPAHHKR
Sequence of Integrin alpha-IIb/beta-3 (P08514 891-1039 limits assumed): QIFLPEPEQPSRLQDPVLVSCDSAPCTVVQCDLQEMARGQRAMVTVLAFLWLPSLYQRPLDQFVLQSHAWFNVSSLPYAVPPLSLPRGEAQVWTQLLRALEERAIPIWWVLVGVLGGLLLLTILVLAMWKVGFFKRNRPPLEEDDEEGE
Format: protein-complex assay
How it was run: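 Solid-phase ELISA: human fibrinogen (10 µg/mL) coated, BSA-blocked; samples plus purified human platelet GPIIbIIIa (40 µg/mL) incubated 1 h at room temperature. Bound receptor detected with anti-GPIIbIIIa antibody AP3 (1 µg/mL, 1 h), then goat anti-mouse HRP (1 h); OPD/H2O2 at pH 5, stopped with H2SO4, absorbance 492-405 nm. IC50 from four-parameter fit; n ≥ 3.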

Row | IC50 | Compound
1 | 18 nM | CC[C@@H](C)[C@H]1NC(=O)CSC[C@@H](C(=O)O)NC(=O)[C@H](CC(=O)O)NC(=O)CNC(=O)[C@H](CCCN=C(N)N)NC1=O
2 | 3 nM | CC(C)C[C@@H]1NC(=O)CSC[C@@H](C(=O)O)NC(=O)[C@H](CC(=O)O)NC(=O)CNC(=O)[C@H](CCCNC(=N)N)NC1=O
3 | 29 nM | N=C(N)NCCC[C@@H]1NC(=O)[C@@H](Cc2c[nH]c3ccccc23)NC(=O)CSC[C@@H](C(=O)O)NC(=O)[C@H](CC(=O)O)NC(=O)CNC1=O
4 | 35 nM | N=C(N)NCCC[C@@H]1NC(=O)[C@@H](Cc2ccccc2)NC(=O)CSC[C@@H](C(=O)O)NC(=O)[C@H](CC(=O)O)NC(=O)CNC1=O
5 | 38 nM | CC(C)C[C@H]1NC(=O)CSC[C@@H](C(=O)O)NC(=O)[C@H](CC(=O)O)NC(=O)CNC(=O)[C@H](CCCNC(=N)N)NC1=O
6 | 7 nM | N=C(N)NCCC[C@@H]1NC(=O)[C@H](Cc2ccccc2)NC(=O)CSC[C@@H](C(=O)O)NC(=O)[C@H](CC(=O)O)NC(=O)CNC1=O
7 | 110 nM | NC(=O)CC[C@H]1NC(=O)CSC[C@@H](C(=O)O)NC(=O)[C@H](CC(=O)O)NC(=O)CNC(=O)[C@H](CCCN=C(N)N)NC1=O
8 | 7.5 nM | NCCCC[C@@H]1NC(=O)CSC[C@@H](C(=O)O)NC(=O)[C@H](CC(=O)O)NC(=O)CNC(=O)[C@H](CCCN=C(N)N)NC1=O
9 | 2 nM | CC(C)[C@@H]1NC(=O)CSC[C@@H](C(=O)O)NC(=O)[C@H](CC(=O)O)NC(=O)CNC(=O)[C@H](CCCN=C(N)N)NC1=O
10 | 20 nM | N=C(N)NCCC[C@@H]1NC(=O)[C@@H](CCCCN)NC(=O)CSC[C@@H](C(=O)O)NC(=O)[C@H](CC(=O)O)NC(=O)CNC1=O
11 | 14 nM | N=C(N)NCCC[C@@H]1NC(=O)CNC(=O)[C@H](Cc2ccccc2)SC[C@@H](C(=O)O)NC(=O)[C@H](CC(=O)O)NC(=O)CNC1=O
12 | 3 nM | N=C(N)NCCC[C@@H]1NC(=O)[C@H](Cc2cnc[nH]2)NC(=O)CSC[C@@H](C(=O)O)NC(=O)[C@H](CC(=O)O)NC(=O)CNC1=O
13 | 434 nM | CC(=O)NCC(=O)N[C@@H](CCCNC(=N)N)C(=O)NCC(=O)N[C@@H](CC(=O)O)C(=O)N[C@H](C(N)=O)C(C)C (Ac-GRGDV-NH2)
14 | 12 nM | CC(=O)NCC(=O)N[C@@H](CCCNC(=N)N)C(=O)NCC(=O)N[C@@H](CC(=O)O)C(=O)N[C@H](C(=O)O)C(C)C (Ac-GRGDV-OH)
15 | 6 nM | N=C(N)NCCC[C@@H]1NC(=O)[C@H](CC(=O)O)NC(=O)C[S+]([O-])C[C@@H](C(=O)O)NC(=O)[C@H](CC(=O)O)NC(=O)CNC1=O (some centres not stated) (DRGD[Cys(O)(CH2CO)]-OH; lactam N-5)
16 | 231 nM | NCC(=O)N[C@@H](CCCN=C(N)N)C(=O)NCC(=O)N[C@@H](CC(=O)O)C(=O)N[C@@H](CC(=O)O)C(=O)O (H-GRGDD-OH)
17 | 500 nM | CC(C)C[C@H](NC(=O)[C@H](CC(=O)O)NC(=O)CNC(=O)[C@H](CCCN=C(N)N)NC(=O)CN)C(=O)O (H-GRGDL-OH)
18 | 240 nM | NCC(=O)N[C@@H](CCCN=C(N)N)C(=O)NCC(=O)N[C@@H](CC(=O)O)C(=O)N[C@@H](Cc1ccc(O)cc1)C(=O)O (H-GRGDY-OH)
19 | 105 nM | CC(C)C[C@H](NC(=O)[C@H](CC(=O)O)NC(=O)CNC(=O)[C@@H](N)CCCN=C(N)N)C(=O)O (H-RGDL-OH)
20 | 70 nM | NC(N)=NCCC[C@H](N)C(=O)NCC(=O)N[C@@H](CC(=O)O)C(=O)N[C@@H](Cc1ccc(O)cc1)C(=O)O (H-RGDY-OH)
21 | 1.7 nM | C[C@@H](O)[C@@H]1Nc2cccc(c2)CCSC[C@@H](C(=O)O)NC(=O)[C@H](CC(=O)O)NC(=O)CNC(=O)[C@H](CCCN=C(N)N)NC1=O (H-[X1]RGDC-OH; thioether 1-5)
22 | 7 nM | C[C@H](O)[C@H]1Nc2cccc(c2)CCSC[C@@H](C(=O)O)NC(=O)[C@H](CC(=O)O)NC(=O)CNC(=O)[C@H](CCCN=C(N)N)NC1=O (H-[X2]RGDC-OH; thioether 1-5)
23 | 4.5 nM | N=C(N)NCCC[C@@H]1NC(=O)[C@H](Cc2ccc(O)cc2)NC(=O)C[S+]([O-])C[C@@H](C(N)=O)NC(=O)[C@H](CC(=O)O)NC(=O)CNC1=O (some centres not stated) (YRGD[Cys(O)(CH2CO)]-NH2; lactam N-5)
24 | 5.3 nM | N=C(N)NCCC[C@@H]1NC(=O)CNC(=O)C(c2cccc3ccccc23)SC[C@@H](C(=O)O)NC(=O)[C@H](CC(=O)O)NC(=O)CNC1=O (stereo in doubt; 17A)

Row | IC50 | Compound
25 | 1.4 nM | N=C(N)NCCC[C@@H]1NC(=O)CNC(=O)C(c2cccc3ccccc23)SC[C@@H](C(=O)O)NC(=O)[C@H](CC(=O)O)NC(=O)CNC1=O (stereo in doubt; 17B)
26 | 15 nM | N=C(N)NCCC[C@@H]1NC(=O)CNC(=O)C(c2ccccc2)SC[C@@H](C(=O)O)NC(=O)[C@H](CC(=O)O)NC(=O)CNC1=O (stereo in doubt; 18A)
27 | 0.5 nM | N=C(N)NCCC[C@@H]1NC(=O)CNC(=O)C(c2ccccc2)SC[C@@H](C(=O)O)NC(=O)[C@H](CC(=O)O)NC(=O)CNC1=O (stereo in doubt; 18B)
28 | 5 nM | N=C(N)NCCC[C@@H]1NC(=O)CNC(=O)C(c2ccc(-c3ccccc3)cc2)SC[C@@H](C(=O)O)NC(=O)[C@H](CC(=O)O)NC(=O)CNC1=O (stereo in doubt; 19A)
29 | 3.5 nM | N=C(N)NCCC[C@@H]1NC(=O)CNC(=O)C(c2ccc(-c3ccccc3)cc2)SC[C@@H](C(=O)O)NC(=O)[C@H](CC(=O)O)NC(=O)CNC1=O (stereo in doubt; 19B)
30 | 23 nM | N=C(N)NCCC[C@@H]1NC(=O)CNC(=O)C(c2ccccc2C(F)(F)F)SC[C@@H](C(=O)O)NC(=O)[C@H](CC(=O)O)NC(=O)CNC1=O (stereo in doubt; 20A)
31 | 2.7 nM | N=C(N)NCCC[C@@H]1NC(=O)CNC(=O)C(c2ccccc2C(F)(F)F)SC[C@@H](C(=O)O)NC(=O)[C@H](CC(=O)O)NC(=O)CNC1=O (stereo in doubt; 20B)
32 | 11.5 nM | N=C(N)NCCC[C@@H]1NC(=O)CNC(=O)C(c2ccc3ccccc3c2)SC[C@@H](C(=O)O)NC(=O)[C@H](CC(=O)O)NC(=O)CNC1=O (stereo in doubt; 21A)
33 | 2.8 nM | N=C(N)NCCC[C@@H]1NC(=O)CNC(=O)C(c2ccc3ccccc3c2)SC[C@@H](C(=O)O)NC(=O)[C@H](CC(=O)O)NC(=O)CNC1=O (stereo in doubt; 21B)
34 | 180 nM | N=C(N)NCCC[C@@H]1NC(=O)CNC(=O)C(c2ccc(C(F)(F)F)cc2)SC[C@@H](C(=O)O)NC(=O)[C@H](CC(=O)O)NC(=O)CNC1=O (stereo in doubt; 22A)
35 | 4 nM | N=C(N)NCCC[C@@H]1NC(=O)CNC(=O)C(c2ccc(C(F)(F)F)cc2)SC[C@@H](C(=O)O)NC(=O)[C@H](CC(=O)O)NC(=O)CNC1=O (stereo in doubt; 22B)
36 | 21 nM | CCCC1SC[C@@H](C(=O)O)NC(=O)[C@H](CC(=O)O)NC(=O)CNC(=O)[C@H](CCCNC(=N)N)NC(=O)CNC1=O (stereo in doubt; 23A)
37 | 5.4 nM | CCCC1SC[C@@H](C(=O)O)NC(=O)[C@H](CC(=O)O)NC(=O)CNC(=O)[C@H](CCCNC(=N)N)NC(=O)CNC1=O (stereo in doubt; 23B)
38 | 35 nM | N=C(N)NCCC[C@@H]1NC(=O)CNC(=O)C(c2cccc(C(F)(F)F)c2)SC[C@@H](C(=O)O)NC(=O)[C@H](CC(=O)O)NC(=O)CNC1=O (stereo in doubt; 24A)
39 | 5.7 nM | N=C(N)NCCC[C@@H]1NC(=O)CNC(=O)C(c2cccc(C(F)(F)F)c2)SC[C@@H](C(=O)O)NC(=O)[C@H](CC(=O)O)NC(=O)CNC1=O (stereo in doubt; 24B)
40 | 20 nM | CCC1SC[C@@H](C(=O)O)NC(=O)[C@H](CC(=O)O)NC(=O)CNC(=O)[C@H](CCCN=C(N)N)NC(=O)CNC1=O (stereo in doubt; 25A)
41 | 6 nM | CCC1SC[C@@H](C(=O)O)NC(=O)[C@H](CC(=O)O)NC(=O)CNC(=O)[C@H](CCCN=C(N)N)NC(=O)CNC1=O (stereo in doubt; 25B)
42 | 1.4 nM | N=C(N)NCCC[C@@H]1NC(=O)CNC(=O)C[S+]([O-])C[C@@H](C(=O)O)NC(=O)[C@H](CC(=O)O)NC(=O)CNC1=O (stereo in doubt; 66A)
43 | 25 nM | N=C(N)NCCC[C@@H]1NC(=O)CNC(=O)C[S+]([O-])C[C@@H](C(=O)O)NC(=O)[C@H](CC(=O)O)NC(=O)CNC1=O (stereo in doubt; 66B)
44 | 6 nM | N=C(N)NCCC[C@@H]1NC(=O)[C@H](CC(N)=O)NC(=O)C[S+]([O-])C[C@@H](C(=O)O)NC(=O)[C@H](CC(=O)O)NC(=O)CNC1=O (stereo in doubt; 67A)
45 | 5.3 nM | N=C(N)NCCC[C@@H]1NC(=O)[C@H](CC(N)=O)NC(=O)C[S+]([O-])C[C@@H](C(=O)O)NC(=O)[C@H](CC(=O)O)NC(=O)CNC1=O (stereo in doubt; 67B)
46 | 1.6 nM | C[C@@H]1NC(=O)C[S+]([O-])C[C@@H](C(=O)O)NC(=O)[C@H](CC(=O)O)NC(=O)CNC(=O)[C@H](CCCN=C(N)N)NC1=O (stereo in doubt; 68A)
47 | 4.7 nM | C[C@@H]1NC(=O)C[S+]([O-])C[C@@H](C(=O)O)NC(=O)[C@H](CC(=O)O)NC(=O)CNC(=O)[C@H](CCCN=C(N)N)NC1=O (stereo in doubt; 68B)

Row | Compound | IC50
48 | CC(C)[C@H](NC(=O)[C@H](CC(=O)O)NC(=O)CNC(=O)[C@H](CCCN=C(N)N)NC(=O)CN)C(=O)O (H-GRGDV-OH) | 30 nM
49 | N=C(N)NCCC[C@@H]1NC(=O)[C@@H](Cc2ccc(O)cc2)NC(=O)C[S+]([O-])C[C@@H](C(=O)O)NC(=O)[C@H](CC(=O)O)NC(=O)CNC1=O (stereo in doubt; 69A) | 7.3 nM
50 | N=C(N)NCCC[C@@H]1NC(=O)[C@@H](Cc2ccc(O)cc2)NC(=O)C[S+]([O-])C[C@@H](C(=O)O)NC(=O)[C@H](CC(=O)O)NC(=O)CNC1=O (stereo in doubt; 69B) | 40 nM
51 | N=C(N)NCCC[C@@H]1NC(=O)[C@H](Cc2ccc(O)cc2)NC(=O)C[S+]([O-])C[C@@H](C(=O)O)NC(=O)[C@H](CC(=O)O)NC(=O)CNC1=O (stereo in doubt; 70A) | 1.5 nM
52 | N=C(N)NCCC[C@@H]1NC(=O)[C@H](Cc2ccc(O)cc2)NC(=O)C[S+]([O-])C[C@@H](C(=O)O)NC(=O)[C@H](CC(=O)O)NC(=O)CNC1=O (stereo in doubt; 70B) | 4.8 nM
